{
  "source": "ChEMBL document CHEMBL4513216",
  "about": "“Probing the Open Global Health Chemical Diversity Library for Multistage-Active Starting Points for Next-Generation Antimalarials” (ACS Infect Dis, 2020)",
  "data": [
    {"assay": "Toxicity liver stage against HepG2, at 10uM", "format": "cell-based", "set-up": "test concentration 10 uM, cell line HepG2-A16-CD81EGFP", "details": "human, HepG2-A16-CD81EGFP cells; read-out: INHIBITION", "in_short": "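Uninfected HepG2-A16-CD81EGFP cells, 3 × 10^3 per well, 1536-well, plated on prespotted compound at 10 μM final, parasite-free screening media added to match infected plates; puromycin 10 μM positive, DMSO 0.5% negative; run in parallel with 48 h PbLuc assay at 37 °C, 5% CO2; viability by CellTiter-Glo luminescence, normalized to controls.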", "units": {"cytotoxicity at 10 µM": "%"}, "values": [
      {"smiles": "CC(CCc1ccccc1)CC(=O)NC1CCN(CC(N)=O)CC1", "note": "(stereo not given)", "cytotoxicity at 10 µM": 9.04},
      {"smiles": "Cc1ccc(S(=O)(=O)NCCCN2CCC(O)CC2)cc1Cl", "cytotoxicity at 10 µM": 8.68},
      {"smiles": "O=S(=O)(CCO)Cc1ccc(OCC(F)(F)F)cc1", "cytotoxicity at 10 µM": 2.23},
      {"smiles": "Cc1cc(C(=O)N2C[C@H](c3ccccc3)[C@@H](N)C2)c2ccc(F)cc2n1", "cytotoxicity at 10 µM": 3.96},
      {"smiles": "CC1CCCCN1S(=O)(=O)NCc1cccnc1OC1CCCC1", "note": "(stereo not given)", "cytotoxicity at 10 µM": -89.8},
      {"smiles": "O=C1CC2(CCCNC2)C(=O)N1Cc1ccc(Cl)cc1", "note": "(stereo not given)", "cytotoxicity at 10 µM": -1.57},
      {"smiles": "CNC(=O)CNC(=O)Nc1ccc(Br)c(F)c1", "cytotoxicity at 10 µM": 5.44},
      {"smiles": "O=c1[nH]c2nc(N3CCCCCC3)ncc2c(=O)n1-c1cccc(F)c1", "cytotoxicity at 10 µM": 6.39},
      {"smiles": "O=C(O)C(c1ccc2c(c1)OCCO2)N1CCCCCC1", "note": "(stereo not given)", "cytotoxicity at 10 µM": -3.26},
      {"smiles": "CN1[C@H](Cn2cccn2)C[C@@H]2CN(Cc3cccs3)CC[C@@H]21", "cytotoxicity at 10 µM": 11.9},
      {"smiles": "O=C(NC1CCc2nccn2C1)c1ccc(OCC2CC2)nc1", "note": "(stereo not given)", "cytotoxicity at 10 µM": 4.36},
      {"smiles": "Cc1cccc(C(C(=O)NCCc2nc(C)cc(=O)[nH]2)N(C)C)c1", "note": "(stereo not given)", "cytotoxicity at 10 µM": -6.24},
      {"smiles": "Cc1csc(NC(=O)C(C)Oc2ccc3c(c2)OCO3)n1", "note": "(stereo not given)", "cytotoxicity at 10 µM": 8.06},
      {"smiles": "Cc1ccc(-c2cnc(CCC(=O)NCCN3CCOCC3)o2)cc1C", "cytotoxicity at 10 µM": 7.36},
      {"smiles": "CNC(=O)COC1COC2(CCN(Cc3cccnc3)CC2)C1", "note": "(stereo not given)", "cytotoxicity at 10 µM": 6.53},
      {"smiles": "O=c1[nH][nH]cc1-c1ccnc(NCCN2CCCC2)n1", "cytotoxicity at 10 µM": 2.89},
      {"smiles": "Cc1nn(C)cc1CN(C)C(=O)c1ccncc1", "cytotoxicity at 10 µM": -5.51},
      {"smiles": "CCCNC(=O)COc1ccc(-c2ccccc2)nc1", "cytotoxicity at 10 µM": 6.16},
      {"smiles": "CCC(CO)N(Cc1cccs1)C(=O)CSC", "note": "(stereo not given)", "cytotoxicity at 10 µM": 4.78},
      {"smiles": "O=C(c1cnccn1)N1CC(S(=O)(=O)c2ccc(Cl)cc2)C1", "cytotoxicity at 10 µM": -2.3},
      {"smiles": "O=C(NCc1ccccc1CN1CCOCC1)Nc1nncs1", "cytotoxicity at 10 µM": 14.3},
      {"smiles": "CCOCC1CN(C(=O)c2ccsc2)Cc2nn(C)cc21", "note": "(stereo not given)", "cytotoxicity at 10 µM": 3.39},
      {"smiles": "CC(C)[C@H](NC(=O)c1cccc(CCC(C)(C)O)c1)C(N)=O", "cytotoxicity at 10 µM": -0.471},
      {"smiles": "CCSc1ncc(CN2CCC(O)(CN3CCOCC3)C(C)(C)C2)cn1", "note": "(stereo not given)", "cytotoxicity at 10 µM": 7.49},
      {"smiles": "COCCc1noc(CN2CC(Cc3ccccc3)CC2=O)n1", "note": "(stereo not given)", "cytotoxicity at 10 µM": -7.11},
      {"smiles": "COc1ccc(CC(=O)N2CCC(c3n[nH]c(C4CC4)n3)CC2)cc1", "cytotoxicity at 10 µM": -14.6},
      {"smiles": "O=C(O)CSc1nnc(-c2ccn[nH]2)n1-c1cccc(C(F)(F)F)c1", "cytotoxicity at 10 µM": 0.34},
      {"smiles": "CN(C)C(=O)N1CCC2(CC1)CCN(c1ncccn1)C2", "cytotoxicity at 10 µM": -1.05},
      {"smiles": "O=C(c1nn(-c2ccccc2F)cc1O)N1CCC2(CC1)OCCO2", "cytotoxicity at 10 µM": -3.24},
      {"smiles": "Cc1ccc(C)c(OCCNC(=O)[C@@H]2CCCCN2)c1", "cytotoxicity at 10 µM": 0.997},
      {"smiles": "O=C(NC1CC1)[C@H]1CC[C@@H]2[C@@H](CCN2CCOCc2ccccc2)O1", "cytotoxicity at 10 µM": -115},
      {"smiles": "COc1cccc2c(=O)n(Cc3nc(C)cc(O)n3)cnc12", "cytotoxicity at 10 µM": 9.49},
      {"smiles": "Fc1ccc(CN2CCCCC2Cn2cncn2)c2ncccc12", "note": "(stereo not given)", "cytotoxicity at 10 µM": 6.95},
      {"smiles": "CCc1noc(CNc2cc(F)ccc2OCC2CCCO2)n1", "note": "(stereo not given)", "cytotoxicity at 10 µM": -3.27},
      {"smiles": "Cc1cc2cc(Nc3c(C#N)c(=O)n(C)c(=O)n3C)ccc2[nH]1", "cytotoxicity at 10 µM": 1.11},
      {"smiles": "CCCC(=O)NCC(=O)NC1CC(C)(C)Cc2oc(C)cc21", "note": "(stereo not given)", "cytotoxicity at 10 µM": -4.32},
      {"smiles": "c1ccc(-c2noc([C@@H]3Cc4nc[nH]c4CN3)n2)cc1", "cytotoxicity at 10 µM": -4.26},
      {"smiles": "Cc1cnc(CC2COCCN(C(=O)c3cncnc3)C2)cn1", "note": "(stereo not given)", "cytotoxicity at 10 µM": 0.187},
      {"smiles": "CCn1nc(C)c(CNC(=O)NCC(C)(O)c2ccccc2)c1C", "note": "(stereo not given)", "cytotoxicity at 10 µM": -7.12},
      {"smiles": "COc1c(CNCc2nnc3n2CCCCC3)c(C(C)C)nn1C", "cytotoxicity at 10 µM": 11.5},
      {"smiles": "CCN1CCC(NC(=O)c2ccc(F)cc2I)CC1", "cytotoxicity at 10 µM": -10},
      {"smiles": "Cc1nc(CN2C[C@@H]3CCCO[C@@H]3[C@H](NC(=O)CC3CC3)C2)cs1", "cytotoxicity at 10 µM": 9.2},
      {"smiles": "CNS(=O)(=O)c1cccc(C(C)NCc2ccccc2)c1", "note": "(stereo not given)", "cytotoxicity at 10 µM": -2.29},
      {"smiles": "CN(CCCc1cnn(C)c1)c1nccc(-c2cc(C(=O)O)ccn2)n1", "cytotoxicity at 10 µM": -3.29},
      {"smiles": "COCCN(Cc1cccs1)C(=O)c1ccc(=O)n(C)c1", "cytotoxicity at 10 µM": -4.78},
      {"smiles": "CO[C@@H]1CCN(S(=O)(=O)c2cn(C)cn2)[C@H]1Cc1ccncc1", "cytotoxicity at 10 µM": 4.05},
      {"smiles": "COC1CCN(CCNc2ncc(Br)cc2C)CC1", "cytotoxicity at 10 µM": -13.9},
      {"smiles": "O=C(CN1CCc2c(ncn2C2CC2)C1)NC1CCOCC1", "cytotoxicity at 10 µM": -13.4},
      {"smiles": "Cn1cc(CCNCC2CNc3ccnn3C2)cn1", "note": "(stereo not given)", "cytotoxicity at 10 µM": 3.34},
      {"smiles": "O=C1NCCO[C@H]2CN(C(=O)Cc3cccs3)CC[C@@H]12", "cytotoxicity at 10 µM": -98.8},
      {"smiles": "CC(=O)N1CCO[C@@H]2CN(S(=O)(=O)c3cccs3)CC[C@@H]2C1", "cytotoxicity at 10 µM": 7.66},
      {"smiles": "CCCc1nnc(NC2CCN(C3CCCC3)CC2)o1", "cytotoxicity at 10 µM": -2.66},
      {"smiles": "Nc1nc(CCC(=O)N2C[C@@H](CN3CCCC3)C[C@H](CO)C2)n[nH]1", "cytotoxicity at 10 µM": -0.445},
      {"smiles": "COc1ccc(CC(C)(O)CNC(=O)Cc2ccc(F)cc2)cc1", "note": "(stereo not given)", "cytotoxicity at 10 µM": 3.91},
      {"smiles": "COc1c(C)cnc(CNCC(C)C)c1C", "cytotoxicity at 10 µM": -0.135}
    ]}
  ]
}
